Measurements as given in ChEMBL document CHEMBL1143652, “Joys of molecules. 2. Endeavors in chemical biology and medicinal chemistry” (J Med Chem, 2005).
“And” between values parts separate entries of the source, which are not always exact repeats. Equal values may be shown once.

How the values were obtained:
KB 3-1 [1] = assay: Cytotoxicity against KB3-1 human epidermoid cancer cells; format: functional, cell-based
KB 3-1 [2] = assay: Cytotoxicity against KB-31 human epidermoid cancer cells; format: functional, cell-based
[3] = target: T1, Mycothiol S-conjugate amidase (Mycobacterium tuberculosis, UniProt P9WJN1); assay: Inhibition of Mycobacterium tuberculosis detoxification enzyme mycothiol-S-conjugate amidase (MCA)
T1 sequence (P9WJN1 whole entry): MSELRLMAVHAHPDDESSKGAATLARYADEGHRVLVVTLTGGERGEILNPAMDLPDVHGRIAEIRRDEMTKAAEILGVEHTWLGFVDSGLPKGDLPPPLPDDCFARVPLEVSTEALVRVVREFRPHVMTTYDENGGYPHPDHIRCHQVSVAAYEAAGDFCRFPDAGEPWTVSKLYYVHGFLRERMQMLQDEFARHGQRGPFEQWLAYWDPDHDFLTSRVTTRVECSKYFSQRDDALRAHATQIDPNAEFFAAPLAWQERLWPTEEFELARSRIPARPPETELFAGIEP

Bacteria = assay: Minimum inhibitory concentration against bacterial strains; format: functional
[4] = target: Tubulin beta-4B chain (Homo sapiens) (UniProt P68371); assay: (§1) Tubulin polymerization at a concentration of 100 uM incubated for 90 minutes; format: functional
Summary of the method: (§2)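 Tubulin polymerization was read as percent polymerization, with test drug at 100 µM and a 90 min incubation.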

[5] = target: Tubulin beta-4B chain (Homo sapiens) (UniProt P68371); assay: as §1; summary of the method: as §2
1A9 [6] = assay: Inhibition concentration against human ovarian 1A9 tumor cells; format: functional, cell-based
[7] = Antiproliferation activity against cancer cell lines by mixed-lymphocyte-reaction proliferation assay; format: functional, cell-based; details: Homo sapiens
1A9 [8] = assay: Cytotoxicity against 1A9 ovarian cancer cells; format: functional, cell-based; details: Homo sapiens
[9] = target: Polyunsaturated fatty acid 5-lipoxygenase (Homo sapiens) (UniProt P09917); assay: Inhibitory concentration against 5-lipoxygenase
1A9 [10] = assay: Cytotoxicity against 1A9 human ovarian carcinoma cells; format: functional, cell-based
[11] = In vitro cytotoxicity against leukemia P-388 tumor cells; format: functional, cell-based; details: Mus musculus, P388
OVCAR-3 = assay: Cytotoxicity by measuring inhibitory concentration against ovcar-3 tumor cell line; format: functional, cell-based, Homo sapiens
Felis catus = species: Felis catus; assay: Inhibition of LTC4 and LTD4 production in cat lung at 5 mM; format: functional

Sequence of Polyunsaturated fatty acid 5-lipoxygenase (Homo sapiens) (P09917 whole entry): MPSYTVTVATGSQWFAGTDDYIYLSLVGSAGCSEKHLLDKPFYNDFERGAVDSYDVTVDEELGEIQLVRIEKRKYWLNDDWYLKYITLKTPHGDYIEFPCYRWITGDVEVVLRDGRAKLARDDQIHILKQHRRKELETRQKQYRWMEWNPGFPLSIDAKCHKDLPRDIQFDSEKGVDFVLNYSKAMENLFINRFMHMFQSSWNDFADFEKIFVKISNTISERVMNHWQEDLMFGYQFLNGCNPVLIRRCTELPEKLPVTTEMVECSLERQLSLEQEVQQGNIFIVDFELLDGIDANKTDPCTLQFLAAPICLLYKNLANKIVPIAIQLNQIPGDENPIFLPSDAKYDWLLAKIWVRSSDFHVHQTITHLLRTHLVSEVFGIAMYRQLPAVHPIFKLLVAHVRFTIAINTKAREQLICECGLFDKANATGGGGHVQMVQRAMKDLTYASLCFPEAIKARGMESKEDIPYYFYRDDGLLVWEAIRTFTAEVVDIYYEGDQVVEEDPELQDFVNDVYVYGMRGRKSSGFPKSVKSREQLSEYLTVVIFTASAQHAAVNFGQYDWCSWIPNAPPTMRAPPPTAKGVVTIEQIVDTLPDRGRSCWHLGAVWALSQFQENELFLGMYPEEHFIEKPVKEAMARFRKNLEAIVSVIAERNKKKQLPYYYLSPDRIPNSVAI
Sequence of Tubulin beta-4B chain (Homo sapiens) (P68371 whole entry): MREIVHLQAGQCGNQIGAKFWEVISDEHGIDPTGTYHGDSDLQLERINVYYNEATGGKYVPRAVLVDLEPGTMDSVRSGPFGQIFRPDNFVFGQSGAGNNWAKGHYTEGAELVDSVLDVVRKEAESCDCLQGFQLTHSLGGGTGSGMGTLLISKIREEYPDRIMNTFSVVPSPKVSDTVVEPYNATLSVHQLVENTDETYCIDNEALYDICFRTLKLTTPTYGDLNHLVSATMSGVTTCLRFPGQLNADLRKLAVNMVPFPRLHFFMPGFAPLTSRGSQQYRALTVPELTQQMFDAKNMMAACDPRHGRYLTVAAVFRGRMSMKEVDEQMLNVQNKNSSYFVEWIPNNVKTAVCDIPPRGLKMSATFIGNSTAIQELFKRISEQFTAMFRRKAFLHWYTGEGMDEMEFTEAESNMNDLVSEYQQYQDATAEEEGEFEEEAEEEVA

CC(C)=CCc1c2c(c(O)c3c1O[C@]14C(=C[C@@H]5C[C@H]1C(C)(C)OC4(CC=C(C)C)C5=O)C3=O)C=CC(C)(CCC(C)C)O2 (stereo partly specified)
IC50 (KB 3-1 [1]): 6.01 µM
IC50 (KB 3-1 [2]): 6.01 µM

O=C(NCCSSc1ccc(F)cc1)/C(Cc1cccc(Br)c1)=N/O
IC50 [3]: 90 µM
MIC (Bacteria): 0.11 ug m/L

CNC(=O)/C1=C/[C@@H]2[C@@H](C(C)C)CC=C(C)[C@@H]2C[C@H](OC(=O)/C=C/c2cn(C)cn2)[C@]2(C)C=C[C@@]1(OC)O2
TP [4]: 52%
TP [5]: 52%
IC50 (1A9 [6]): 0.045 µM

CCCCCCCCCC[C@H]1C[C@H]1CCCC/C=C\CC[C@@H](O)C(=O)N[C@@H](CO[C@@H]1O[C@@H](CO)[C@@H](O)[C@H](O)[C@@H]1O)[C@@H](CCCCCCC[C@@H]1C[C@@H]1CCCCCCCCCC)OC=C(C)C
IC50 [7]: 28 µM

CCCCCCCCCC[C@H]1C[C@H]1CCCC/C=C\CC[C@@H](O)C(=O)N[C@@H](CO[C@@H]1O[C@@H](CO)[C@@H](O)[C@H](O)[C@@H]1OC/C=C(\C)CCC=C(C)C)[C@H](O)CCCCCCC[C@@H]1C[C@@H]1CCCCCCCCCC
IC50 [7]: 28 µM

COC(=O)/C1=C/[C@@H]2[C@@H](C(C)C)CC=C(C)[C@@H]2C[C@H](OC(=O)/C=C/c2cn(C)cn2)[C@]2(C)C=C[C@@]1(O)O2 [SARCODICTYIN A]
TP [4]: 67%
TP [5]: 67%
IC50 (1A9 [6]): 0.34 µM

CC(C)=CCc1c2c(c(O)c3c1O[C@]14C(=C[C@@H]5C[C@H]1C(C)(C)OC4(CC=C(C)C)C5=O)C3=O)C=CC(C)(C)O2
IC50 (KB 3-1 [1]): 8.41 µM
IC50 (KB 3-1 [2]): 8.41 µM

CCCCCCCCCC[C@H]1CC1CCCC/C=C\CC[C@@H](O)C(=O)N[C@@H](CO[C@@H]1OC(CO)[C@@H](O)[C@H](O)[C@@H]1OCC=C(C)C)[C@H](O)CCC/C=C\CCCC[C@@H]1C[C@@H]1CCCCCCCCCC (single isomer, unassigned)
IC50 [7]: > 50 µM

COC1=C(CC=C(C)C)[C@]2(OC(=O)C3=C[C@]4(OC)C[C@H]5C(C)(C)OC(CC=C(C)C)(C4=O)[C@]35O2)C(=O)C2=C1C=CC(C)(C)O2
IC50 (1A9 [8]): 5 µM

O=C(NCCSSCCNC(=O)/C(Cc1ccc(O)c(Br)c1)=N/O)/C(Cc1ccc(O)c(Br)c1)=N/O [PSAMMAPLIN A]
MIC (Bacteria): 4.85 ug m/L

CCCCC/C=C/C\C=C/C=C/C=C/[C@@H]1C[C@H]1CCCC(=O)OC
ID50 [9]: 6 µM

O=C(/C=C/c1cccs1)N/C=C/C[C@H]1C[C@H]2C[C@H](O)C[C@H](Cc3cccc(O)c3C(=O)O1)O2
IC50 (1A9 [10]): 0.0413 µM

CCOC(=O)/C1=C/[C@@H]2[C@@H](C(C)C)CC=C(C)[C@@H]2C[C@H](OC(=O)/C=C/c2cn(C)cn2)[C@]2(C)C=C[C@@]1(O)O2 [SARCODICTYIN B]
TP [4]: 71%
TP [5]: 71%
IC50 (1A9 [6]): 0.002 µM

COC(=O)[C@]1(O)C(=O)c2c(cc(C)c(Br)c2O)[C@H]2[C@@H](C(C)C)CC[C@]21C [HAMIGERAN A]
IC50 [11]: 31.6 µM

CCCCCCCCCC[C@H]1C[C@H]1CCCC/C=C\CC[C@@H](O)C(=O)N[C@@H](CO[C@@H]1O[C@@H](CO)[C@@H](O)[C@H](O)[C@@H]1OCC=C(C)C)[C@H](O)CCCCCCC[C@@H]1C[C@@H]1CCCCCCCCCC
IC50 [7]: > 50 µM

CCCCC/C=C\C\C=C/C=C/C=C/[C@@H]1C[C@H]1CCCC(=O)O
ID50 [9]: 44 µM

Cc1cccc(C)c1SSCCNC(=O)/C(Cc1cc(F)cc(F)c1)=N/O
MIC (Bacteria): 0.28 ug m/L

Cc1cc2c(c(O)c1Br)C(=O)C(=O)[C@]1(C)CC[C@H](C(C)C)[C@H]21 [HAMIGERAN B]
IC50 [11]: 13.5 µM

CC/C=C/C=C/C(=O)N/C=C/C[C@H](O)C[C@H]1C[C@H](OC(C)=O)C[C@H](Cc2cccc3c2C(=O)OC(C)(C)O3)O1
IC50 (1A9 [10]): 0.035 µM

O=C(NCCSSc1ccc(F)cc1)/C(Cc1cc(F)cc(F)c1)=N/O
IC50 [3]: 2720 µM
MIC (Bacteria): 0.46 ug m/L

CC(=O)OC1C(=O)[C@@]2(C)[C@H]([C@H](OC(=O)c3ccc(N(C)C)cc3)[C@]3(O)C[C@H](OC(=O)[C@H](O)[C@@H](NC(=O)c4ccccc4)c4ccccc4)C(C)=C1C3(C)C)[C@]1(OC(C)=O)CO[C@@H]1C[C@@H]2O (stereo partly specified)
IC50 (OVCAR-3; Homo sapiens, OVCAR-3): 2.21 µM
IC50 (OVCAR-3; ovcar-3): 2.2 µM

Cc1cccc(C)c1SSCCNC(=O)/C(Cc1cccc(Br)c1)=N/O
MIC (Bacteria): 0.11 ug m/L

CCCCC/C=C\C1(/C=C\C2(/C=C\C3(/C=C\CCCC(=O)O)CC3)CC2)CC1
Inhibition (Felis catus): 10%

CCCCC/C=C\C/C=C\C/C=C\C1(/C=C\CCCC(=O)O)CC1
Inhibition (Felis catus): 8%

CCCCC/C=C\C/C=C\C1(/C=C\C2(/C=C\CCCC(=O)O)CC2)CC1
Inhibition (Felis catus): 5%

CCOC(=O)c1c(OCC)cc(C)cc1[C@H]1[C@@H](C(C)C)CC[C@@]1(C)C(=O)OCC
IC50 [11]: 54.2 µM

CCCOC(=O)/C1=C/[C@@H]2[C@@H](C(C)C)CC=C(C)[C@@H]2C[C@H](OC(=O)/C=C/c2cn(C)cn2)[C@]2(C)C=C[C@@]1(OC)O2
TP [4]: 69%
TP [5]: 69%
IC50 (1A9 [6]): 0.003 µM

CC/C=C\C=C/C(=O)N/C=C/C[C@H]1C[C@H]2C[C@H](OC(C)=O)C[C@H](Cc3cccc(O)c3C(=O)O1)O2
IC50 (1A9 [10]): 0.0032 µM

CC(=O)O[C@@H]1C2=C(C)[C@@H](OC(=O)[C@H](O)[C@@H](NC(=O)c3ccccc3)c3ccccc3)C[C@@](O)([C@@H](OC(=O)c3ccccc3)c3ccccc3[C@H]1OC(C)=O)C2(C)C
IC50 (OVCAR-3; ovcar-3): 0.028 µM and 0.28 µM

CO[C@@]12C=C3C(=O)O[C@]4(O[C@]35[C@@H](C1)C(C)(C)OC5(CC=C(C)C)C2=O)C(=O)C1=C(C=CC(C)(C)O1)C(=O)C4CC=C(C)C (stereo partly specified) [1-O-METHYLLATERIFLORONE]
IC50 (1A9 [8]): 25 µM

CC/C=C\C=C/C(=O)N/C=C\C[C@H]1C[C@H]2C[C@H](O)C[C@H](Cc3cccc(O)c3C(=O)O1)O2
IC50 (1A9 [10]): 0.0707 µM

C=CCO[C@@H]1[C@H](OC[C@H](NC(=O)[C@H](O)CC/C=C\CCCC[C@@H]2C[C@@H]2CCCCCCCCCC)[C@H](O)CCCCCCC[C@@H]2C[C@@H]2CCCCCCCCCC)O[C@@H](CO)[C@@H](O)[C@@H]1O
IC50 [7]: 7.1 µM

COC1(OC)C2=C(OC(C)(C)C=C2)C(=O)[C@@H](OC(=O)C2=C[C@]3(OC)C[C@H]4C(C)(C)OC(CC=C(C)C)(C3=O)[C@]24O)[C@@H]1CC=C(C)C
IC50 (1A9 [8]): 9 µM

CC(C)=CCCC1(C)C=Cc2c(O)c3c(c(CC=C(C)C)c2O1)O[C@]12C(=CC4C[C@H]1C(C)(C)OC2(CC=C(C)C)C4=O)C3=O (stereo partly specified) [GAMBOGIN]
IC50 (KB 3-1 [1]): 9.35 µM
IC50 (KB 3-1 [2]): 9.35 µM

O=C(/C=C/c1ccccc1)N/C=C/C[C@H]1C[C@H]2C[C@H](O)C[C@H](Cc3cccc(O)c3C(=O)O1)O2
IC50 (1A9 [10]): 0.05 µM

Nc1ccc(SSCCNC(=O)/C(Cc2cccc(Br)c2)=N/O)cc1
IC50 [3]: 185 µM
MIC (Bacteria): 0.09 ug m/L

CC(=O)OC1C(=O)[C@@]2(C)[C@H]([C@H](OC(=O)c3ccco3)[C@]3(O)C[C@H](OC(=O)[C@H](O)[C@@H](NC(=O)c4ccccc4)c4ccccc4)C(C)=C1C3(C)C)[C@]1(OC(C)=O)CO[C@@H]1C[C@@H]2O (stereo partly specified)
IC50 (OVCAR-3; Homo sapiens, OVCAR-3): 0.0451 µM
IC50 (OVCAR-3; ovcar-3): 0.045 µM

CC(=O)OC1C(=O)[C@@]2(C)[C@H]([C@H](OC(=O)c3ccc4ccccc4c3)[C@]3(O)C[C@H](OC(=O)[C@H](O)[C@@H](NC(=O)c4ccccc4)c4ccccc4)C(C)=C1C3(C)C)[C@]1(OC(C)=O)CO[C@@H]1C[C@@H]2O (stereo partly specified)
IC50 (OVCAR-3; ovcar-3): > 11000 µM

Cc1cc(O)c2c(c1)[C@H]1[C@@H](C(C)C)CC[C@@]1(C)C(=O)C2=O
IC50 [11]: 13.9 µM

CCOC(=O)/C1=C/[C@@H]2[C@@H](C(C)C)CC=C(C)[C@@H]2C[C@H](OC(=O)/C=C/c2cn(C)cn2)[C@]2(C)C=C[C@@]1(OC)O2
TP [4]: 46%
TP [5]: 46%
IC50 (1A9 [6]): 0.002 µM

Nc1ccc(SSCCNC(=O)/C(Cc2ccc(O)c(Cl)c2)=N/O)cc1
IC50 [3]: 35 µM
MIC (Bacteria): 1.23 ug m/L

CC/C=C\C=C/C(=O)N/C=C/C[C@H]1C[C@H]2C[C@H](O)C[C@H](Cc3cccc(O)c3C(=O)O1)O2 [APICULAREN A]
IC50 (1A9 [10]): 0.00078 µM
